Calls of active or inactive are those of the source. The rule behind the calls is not given here.
What was measured:
[1] = target: Pancreatic elastase (Sus scrofa) (UniProt P08419+P00772); test: Inhibition of Pancreatic elastase at 10e-5 M; NI means no inhibition; type: protein assay
In short: (§1)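 Porcine pancreatic elastase diluted to 2 mg/mL in PBS pH 7.5. Substrate N-acetyl-Ala-Ala-Ala-p-nitroanilide, 0.2 mM in PBS with 5% DMSO, preincubated 5 min at 37 °C with or without compound. Enzyme then added and the reaction followed at 410 nm for 5 min. Compounds dissolved in DMSO, ≤0.5% in samples.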

[2] = target: Serine protease 1 (Homo sapiens) (UniProt P07477); test: Inhibitory activity against trypsin at 10e-5 M; NI = no inhibition
Serine protease 1 (Homo sapiens), sequence (P07477 whole entry): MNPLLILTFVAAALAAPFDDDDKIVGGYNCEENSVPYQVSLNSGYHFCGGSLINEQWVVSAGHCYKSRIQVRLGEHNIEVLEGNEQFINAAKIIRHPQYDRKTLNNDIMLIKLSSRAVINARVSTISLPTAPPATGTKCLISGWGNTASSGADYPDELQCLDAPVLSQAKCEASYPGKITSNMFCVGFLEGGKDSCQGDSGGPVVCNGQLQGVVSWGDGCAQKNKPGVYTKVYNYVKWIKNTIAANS
In short: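 Trypsin dissolved at 1 mg/mL in PBS pH 7.5. Substrate N-α-benzoyl-L-arginine-p-nitroanilide, 0.2 mM in PBS with 5% DMSO, preincubated 5 min at 37 °C with or without compound. Enzyme then added and the reaction followed at 410 nm for 5 min. Compounds dissolved in DMSO, ≤0.5% in samples.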

[3] = Concentration inhibiting [3H]TdR incorporation in Yoshida sarcoma tumor cells in vitro in rats; type: functional, cell-based, Rattus norvegicus
In short: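 Yoshida sarcoma cells kept by weekly intraperitoneal passage in Lewis rats. Peritoneal cells washed, placed in RPMI 1640 with 10% FCS at 37 °C, 5% CO2. Nonadherent cells taken after 2 h, set at 10^6 cells/mL, then exposed 24 h to compounds (10^-8–10^-4 M, DMSO ≤0.5%). [3H]thymidine (1 μCi/mL) given for the last 4 h. IC50 for incorporation into DNA read from dose-response curve.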

[4] = target: T1, Chymotrypsin-like elastase family member 2A (Sus scrofa) (UniProt P08419); test: Inhibitory activity against elastase at a concentration of 10e-5 M; NI means no inhibition; in short: as §1
T1 sequence (whole entry): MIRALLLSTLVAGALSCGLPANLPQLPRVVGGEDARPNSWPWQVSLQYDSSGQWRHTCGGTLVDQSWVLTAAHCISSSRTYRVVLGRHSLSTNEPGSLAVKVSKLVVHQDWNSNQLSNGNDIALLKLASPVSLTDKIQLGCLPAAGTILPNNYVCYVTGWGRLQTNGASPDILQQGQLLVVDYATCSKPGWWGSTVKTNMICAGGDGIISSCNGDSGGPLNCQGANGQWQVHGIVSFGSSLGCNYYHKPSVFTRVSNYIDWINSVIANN

Pancreatic elastase (Sus scrofa), sequence (P00772 whole entry, looked up, one chain of several): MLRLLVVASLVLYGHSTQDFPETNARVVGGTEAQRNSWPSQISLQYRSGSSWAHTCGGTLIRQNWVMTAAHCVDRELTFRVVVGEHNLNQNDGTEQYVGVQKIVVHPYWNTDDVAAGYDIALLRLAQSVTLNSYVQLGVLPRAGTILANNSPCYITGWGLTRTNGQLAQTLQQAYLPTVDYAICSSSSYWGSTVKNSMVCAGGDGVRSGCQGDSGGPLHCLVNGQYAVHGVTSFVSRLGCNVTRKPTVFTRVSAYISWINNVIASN

Row | inhibition [1] | inhibition [2] | IC50 [3] [nM] | Structure (SMILES) | inhibition [4]
1 | inactive | inactive | < 20 | COc1cccc2c1C(=O)c1c(O)c3c(c(O)c1C2=O)C[C@@](O)(C(C)=O)C[C@@H]3O[C@H]1C[C@H](N)[C@H](O)[C@H](C)O1 [DAUNORUBICIN] | 
2 | inactive | inactive | 1400 | COC1C(O[C@@H]2c3c(cc4c(c3O)C(=O)c3c(O)cccc3C4=O)C(=O)[C@@](C)(O)[C@H]2OC)OC(C)C(O)C1O[Si](C)(C)C(C)(C)C (some centres undefined) | 
3 | inactive | inactive | 1000 | COC1C(O[C@@H]2c3c(cc4c(c3O)C(=O)c3c(O)cccc3C4=O)C(=O)[C@](C)(O)[C@H]2OC)OC(C)C(O)C1O (some centres undefined) | 
4 | inactive | inactive | 4700 | COC1C(C)OC(O[C@@H]2c3c(cc4c(c3O)C(=O)c3c(O)cccc3C4=O)C(=O)[C@@](C)(O)[C@H]2OC)C(OC)C1OC (some centres undefined) | 
5 | inactive | inactive | 1300 | COC1C(O[C@@H]2c3c(cc4c(c3O)C(=O)c3c(O)cccc3C4=O)C(=O)[C@@](C)(O)[C@H]2OC)OC(C)C(OC(C)=O)C1OC(C)=O (some centres undefined) | 
6 | inactive | inactive | 5000 | COC1C(O[C@@H]2c3c(cc4c(c3O)C(=O)c3c(O)c(N(C)C)cc(N(C)C)c3C4=O)C(=O)[C@@](C)(O)[C@H]2OC)OC(C)C(O)C1O (some centres undefined) | 
7 | inactive | inactive | 3900 | COC1C(O[C@@H]2c3c(cc4c(c3O)C(=O)c3c(O)cccc3C4=O)C(/N=N/S(=O)(=O)c3ccc(C)cc3)[C@@](C)(O)[C@H]2OC)OC(C)C(O)C1O (some centres undefined) | 
8 | inactive | inactive | 2200 | COC1C(O[C@@H]2c3c(cc4c(c3O)C(=O)c3c(O)cccc3C4=O)C(=O)[C@@](C)(O)[C@H]2OC)OC(C)C(O)C1O (some centres undefined) | 
9 | inactive | inactive | 630 | COC1C(O[C@@H]2c3c(cc4c(c3O)C(=O)c3c(ccc(N(C)C)c3O)C4=O)C(=O)[C@@](C)(O)[C@H]2OC)OC(C)C(O)C1O (some centres undefined) | 
10 | inactive | inactive | 630 | CCOP(=O)(OCC)O[C@]1(C)C(=O)c2cc3c(c(O)c2[C@@H](OC2OC(C)C(O)C(O)C2OC)[C@@H]1OC)C(=O)c1c(O)cccc1C3=O (some centres undefined) | 
11 | inactive | inactive | < 20 | COc1cccc2c1C(=O)c1c(O)c3c(c(O)c1C2=O)C[C@@](O)(C(=O)CO)C[C@@H]3O[C@H]1C[C@H](N)[C@H](O)[C@H](C)O1 [DOXORUBICIN] | 
12 | inactive | inactive | 600 | CO[C@H]1[C@H](O)c2c(cc3c(c2O)C(=O)c2c(O)cccc2C3=O)C(=O)[C@@]1(C)O | 

Row | Structure (SMILES) | inhibition [1] | inhibition [2] | IC50 [3] [nM] | inhibition [4]
13 | CC[C@@]1(O)C[C@H](O[C@H]2C[C@H](N(C)C)[C@H](O[C@H]3C[C@H](O)[C@H](O[C@H]4CCC(=O)[C@H](C)O4)[C@H](C)O3)[C@H](C)O2)c2c(cc3c(c2O)C(=O)c2c(O)cccc2C3=O)[C@H]1C(=O)OC [ACLARUBICIN] |  | inactive | < 20 | inactive
